# In paper PMC4780051 (Biochemistry, 2010):
# Key:
# [1] = molecular target: T1, ct-AChBP (Capitella teleta acetylcholine-binding protein) (Capitella teleta, UniProt I6L8L2); test: STD NMR displacement titration with choline as reporter ligand
# T1 sequence (I6L8L2 1-224): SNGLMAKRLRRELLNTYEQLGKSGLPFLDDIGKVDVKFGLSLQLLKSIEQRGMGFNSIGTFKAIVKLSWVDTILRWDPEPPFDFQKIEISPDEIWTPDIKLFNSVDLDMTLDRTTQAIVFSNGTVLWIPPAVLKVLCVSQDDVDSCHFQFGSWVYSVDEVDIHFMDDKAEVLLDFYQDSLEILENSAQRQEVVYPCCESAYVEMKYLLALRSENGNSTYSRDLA
# Procedure, shortened: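 C-terminally V5/His-tagged ct-AChBP, stably expressed in HEK293-f cells, purified from medium by cobalt affinity then Superdex 200. 5 μM protein with 100 μM choline in 25 mM phosphate pH 7.0, 100% D2O, titrated with test compound; 16K scans; choline CH2 STD peaks tracked. KD fitted by competition equation using choline KD from shift/line-width titration; standard errors from asymptotic covariance matrix.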
# [2] = molecular target: T1, ct-AChBP (Capitella teleta acetylcholine-binding protein); test: 1H NMR direct titration
# [3] = molecular target: T1, ct-AChBP (Capitella teleta acetylcholine-binding protein); test: STD NMR displacement titration with acetylcholine as reporter ligand
# [4] = molecular target: Capitella teleta acetylcholine-binding protein (Capitella teleta); test: NMR titration
compound,measurement,setting,value
"CC(=O)OCC[N+](C)(C)C [ACh, acetylcholine]",Kd,[1],28.7 ± 1.7 µM
"C[N+](C)(C)CCO [Ch, choline]",Kd,[2],163 ± 37 µM
"CN1CCC[C@H]1c1cccnc1 [Nic, nicotine]",Kd,[3],0.209 ± 0.051 µM
α-bungarotoxin (from UniProt P60615 22-95) (natural protein),Kd,[4],0.11 µM
